Laboratory results taken from ChEMBL document CHEMBL3414521, “Discovery of the 2-phenyl-4,5,6,7-Tetrahydro-1H-indole as a novel anti-hepatitis C virus targeting scaffold” (Eur J Med Chem, 2015).
Active and inactive are the calls of the source. No cut-off for these calls is given here.

Assays:
[1] = Cytotoxicity against human Huh7.5 cells after 48 hrs by MTS assay; type: cell-based; details: huh-7, 48 h
Summary of the method: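 Parental Huh7.5 cells grown in DMEM with 10% FCS without G418, 37 °C, 5% CO2; treated at 6–8 doses for 48 h. Viability by MTS bioreduction to formazan; CC50 as concentration halving MTS conversion relative to DMSO controls, mean ± SD of three independent experiments.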

[2] = Selectivity index, ratio of CC50 for human Huh7.5 cells to EC50 for HCV genotype 1b infected in HuH7/Rep-Feo1b cells; design: species or system Huh-7
Hepatitis C virus [3] = assay: Antiviral activity against HCV genotype 1b infected in HuH7/Rep-Feo1b cells at 50 uM by firefly luciferase reporter gene assay; type: functional, Hepacivirus hominis; details: for inhibition at 50 µM: Huh-7; for inhibition: Hepacivirus hominis
Summary of the method: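 Replicon reporter cells (gt 1b in Huh7/Rep-Feo1b, firefly luciferase; gt 2a in Huh7.5-FGR-JC1-Rluc2A, Renilla luciferase) kept in DMEM with 10% FCS and 0.5 mg/mL G418, 37 °C, 5% CO2. About 1×10^4 cells per well were treated at 50 μM for 48 h in 1.0% DMSO. Luciferase signal was read relative to DMSO-treated cells as % inhibition.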

[4] = Selectivity index, ratio of CC50 for human Huh7.5 cells to EC50 for HCV genotype 2a infected in HuH7.5-FGR-JC1_Rluc2A cells; design: species or system Huh-7
Hepatitis C virus [5] = assay: Antiviral activity against HCV genotype 2a infected in HuH7.5-FGR-JC1_Rluc2A cells by […]; type: functional, Hepacivirus hominis
[6] = test system: Hepatitis C virus (isolate Con1); assay: Inhibition of HCV Con1 genotype 1b C-terminal His-tagged NS3 helicase lacking N-terminal protease using fluorescent DNA as substrate at 500 uM
Summary of the method: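 Molecular beacon unwinding assay: 12.5 nM NS3h, 5 nM fluorescent DNA substrate, 1 mM ATP, 25 mM MOPS pH 6.5, 1.25 mM MgCl2, 5% DMSO, 5 µg/ml BSA, 0.01% Tween20, 0.05 mM DTT; compounds up to 500 μM.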

[7] = Inhibition of HCV Con1 genotype 1b C-terminal His-tagged NS3 helicase lacking N-terminal protease using ATP/RNA as substrate after 15 mins by malachite green-based assy; design: species or system Hepatitis C virus (isolate Con1)
Summary of the method: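 NS3h (con1 gt 1b, C-terminal His-tag, protease-deleted) at 4 nM with 1 μM polyU RNA (nucleotide), 25 mM MOPS pH 6.5, 1.25 mM MgCl2, 1 mM ATP, 33 µg/ml BSA, 0.07% Tween 20, 0.3 mM DTT, 10% DMSO; started with ATP, 15 min, 37 °C. Phosphate by malachite green, A630. Two-fold series 0.5 mM–0.78 µM, duplicate; variable-slope fit, mean ± SD.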

Hepacivirus hominis = assay: Inhibition of recombinant HCV hexa histidine-tagged NS5B Cdelta21 RNA dependent RNA polymerase expressed in Escherichia coli at 50 uM after 60 mins by liquid scintillation counting analysis
Hepatitis C virus [8] = assay: Antiviral activity against HCV genotype 1b infected in HuH7/Rep-Feo1b cells by firefly luciferase reporter gene assay; type: functional, cell-based, Hepacivirus hominis; details: Huh-7
Summary of the method: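 Huh7 cells carrying autonomously replicating gt 1b replicon with firefly luciferase reporter; ~1×10^4 cells/well treated 48 h, 1.0% DMSO final. Primary screen at 50 μM; actives titrated over 8–12 quarter-log dilutions. Luciferase signal relative to DMSO-treated controls; EC50 from dose-response curves, mean ± SD of three independent experiments.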

Hepatitis C virus [9] = assay: Antiviral activity against HCV genotype 2a infected in HuH7.5-FGR-JC1_Rluc2A cells at 50 uM by […] luciferase reporter gene assay; type: functional, Hepacivirus hominis; details: for inhibition: Hepacivirus hominis

Row | SMILES | CC50 [1] [µM] | Ratio CC50/EC50 [2] | inhibition at 50 µM (Hepatitis C virus [3]) [%] | Ratio CC50/EC50 [4] | EC50 (Hepatitis C virus [5]) [µM] | inhibition [6] | IC50 [7] [µM] | inhibition (Hepacivirus hominis) | EC50 (Hepatitis C virus [8]) [µM] | inhibition at 50 µM (Hepatitis C virus [9]) [%] | inhibition (Hepatitis C virus [3]) | inhibition (Hepatitis C virus [9])
1 | Nc1ccc(-c2cc3c(n2Cc2ccccc2)CCCC3)cc1 | 110 | 9 | 66 | 13 | 8.7 | inactive | 417 | inactive | 12.4 | 88 |  | 
2 | CC(=O)N[C@@]12CCN(C(=O)OC(C)(C)C)C[C@@H]1CN(C(=O)OC(C)(C)C)C2 (racemic) | > 200 |  |  |  |  |  |  |  |  | 43 | inactive | 
3 | Cc1nn(Cc2ccccc2)c(C)c1C(=O)O | > 200 |  | 19 |  |  |  |  |  |  |  |  | inactive
4 | Oc1ccccc1-c1cc2c(n1Cc1ccccc1)CCCC2 | 48.9 | 5 | 96 | 8 | 6.5 |  |  |  | 9.2 | 99 |  | 
5 | O=C(O)C1CC(=O)N(CCc2c[nH]c3ccccc23)C1 (stereo unspecified) | > 200 |  | 22 | >4 | 48.5 |  |  |  |  | 51 |  | 
6 | COc1ccc(NS(=O)(=O)c2ccc(CN3C(=O)c4ccccc4C3=O)cc2)cc1 | > 200 |  | 39 | >9 | 22.5 |  |  |  |  | 60 |  | 
7 | CCn1cc(-c2ccccc2)c(C(=O)O)c1C | > 200 |  |  |  |  |  |  |  |  | 36 | inactive | 
8 | COC(=O)c1cc(C(=O)O)cc(-c2cc3c(n2Cc2ccccc2)CCCC3)c1 | 45.6 | >1 | 81 | >5 | 9.9 |  |  |  | 35.8 | 96 |  | 
9 | C=CCn1c(-c2ccccc2)cc2c1CCCC2 | 119 |  | 35 | 4 | 32.1 |  |  |  |  | 69 |  | 
10 | O=C1CC(c2nc3ccccc3[nH]2)CN1C1CCCCC1 (stereo unspecified) | > 200 |  | 19 | >13 | 15.6 |  |  |  |  | 72 |  | 
11 | c1ccc(Cn2c(-c3cccnc3)cc3c2CCCC3)cc1 | < 25 |  | 92 |  |  |  |  |  |  | 99 |  | 
12 | Cc1cccc(N2CC(c3nc4ccccc4[nH]3)CC2=O)c1 (stereo unspecified) | > 200 |  | 21 | >12 | 17.3 |  |  |  |  | 77 |  | 
13 | O=C(O)C1CCCN(S(=O)(=O)c2ccccc2)C1 (racemic) | > 200 |  |  | >7 | 28.1 |  |  |  |  | 62 | inactive | 
14 | CC(C(N)=O)n1c(-c2ccccc2)cc2c1CCCC2 (stereo unspecified) | 156 |  | 50 | >10 | 15.4 |  |  |  |  | 83 |  | 
15 | Cc1ccc(CN(Cc2cc3cc(C)ccc3[nH]c2=O)C(=O)c2ccc(CN3CCN(C)CC3)cc2)cc1 | < 25 |  | 92 |  |  |  |  |  |  | 99 |  | 
16 | Fc1ccc(-n2c(-c3ccccc3)cc3c2CCCC3)cc1 | > 200 | >7 | 71 | >16 | 12.3 | inactive | > 1000 | inactive | 29.2 | 66 |  | 
17 | Cc1ccc2[nH]c(=O)c(CN(CCc3ccccc3)C(=O)c3ccc(OCCN(C)C)cc3)cc2c1 | > 200 |  | 45 | >8 | 24.8 |  |  |  |  | 61 |  | 
18 | Br.CC(=O)[C@]12CCN(Cc3ccccc3)C[C@H]1[C@H](c1ccccc1)NC2 (racemic) | > 200 |  |  | >11 | 17.4 |  |  |  |  | 76 | inactive | 
19 | O=C(O)c1nn(Cc2ccccc2)c2ccccc12 | > 200 |  |  |  |  |  |  |  |  | 46 | inactive | 
20 | Cc1ccc2[nH]c(=O)c(CN(Cc3ccccc3)C(=O)c3ccc(NC(=N)N)cc3)cc2c1 | > 200 |  |  |  |  |  |  |  |  | 44 | inactive | 

Row | SMILES | CC50 [1] [µM] | Ratio CC50/EC50 [2] | inhibition at 50 µM (Hepatitis C virus [3]) [%] | Ratio CC50/EC50 [4] | EC50 (Hepatitis C virus [5]) [µM] | inhibition [6] | IC50 [7] [µM] | inhibition (Hepacivirus hominis) | EC50 (Hepatitis C virus [8]) [µM] | inhibition at 50 µM (Hepatitis C virus [9]) [%] | inhibition (Hepatitis C virus [3]) | inhibition (Hepatitis C virus [9])
21 | CC1CN(C(=O)c2ccccc2)c2ccccc2NC1=O (stereo unspecified) | > 200 |  | 21 | >14 | 14.1 |  |  |  |  | 77 |  | 
22 | Cc1ccc2[nH]c(=O)c(CN(Cc3ccc(F)cc3)C(=O)c3ccc(NC(=N)N)cc3)cc2c1 | > 200 |  | 54 |  |  |  |  |  |  | 29 |  | 
23 | Cc1nc2c(c(C)nn2-c2ccccc2)c(C)c1CCC(=O)O | > 200 |  |  | >17 | 11.7 |  |  |  |  | 78 | inactive | 
24 | O=C1CC(c2nc3ccccc3[nH]2)CN1Cc1ccccc1 (stereo unspecified) | > 200 |  |  | >9 | 21.1 |  |  |  |  | 67 | inactive | 
25 | COc1ccc(CN2CC(C)n3c(nc4cccnc43)C2=O)c(OC)c1 (racemic) | > 200 |  | 45 |  |  |  |  |  |  | 48 |  | 
26 | CC(C)(C)OC(=O)N1CC(=O)[C@]2(C)CCN(Cc3ccccc3)[C@@H]2C1 (relative stereo) | 115 | 5 | 73 | >19 | 6 |  |  |  | 24.3 | 98 |  | 
27 | CCn1cc(C(=O)Nc2ccccc2C(N)=O)c(=O)c2cc(OC)ccc21 | 85.6 |  | 17 | 4 | 20.6 |  |  |  |  | 65 |  | 
28 | O=C(O)CCn1c(-c2ccccc2)cc2ccccc21 |  |  | 26 |  |  |  |  |  |  | 54 |  | 
29 | CCOC(=O)[C@@H](C)N1C(=O)C(=O)c2ccccc21 | > 200 |  | 19 | >27 | 7.3 |  |  |  |  | 85 |  | 
30 | COc1cccc(C(=O)Nc2cc(C)nc3ccc(C)cc23)c1 | < 25 |  | 88 |  |  |  |  |  |  | 99 |  | 
31 | Cc1nn(Cc2ccccc2)c(C)c1CC(=O)O | > 200 |  |  |  |  |  |  |  |  | 14 | inactive | 
32 | CCn1cc(-c2ccccc2)c(C(N)=O)c1C | > 200 |  | 49 | >8 | 23.6 |  |  |  |  | 66 |  | 
33 | CCOC(=O)C(C)n1c(-c2ccccc2)cc2c1CCCC2 (racemic) | 84.3 | 6 | 74 | 6 | 13.7 |  |  |  | 13.2 | 95 |  | 
34 | O=C(O)c1cc(-c2ccncc2)nc2ccccc12 | > 200 |  |  |  |  |  |  |  |  | 49 | inactive | 
35 | C[C@@]12C[C@@H]3C(=O)Nc4ccccc4C(=O)N3[C@@H]1CCCCC2=O (racemic) | > 200 |  |  |  |  |  |  |  |  |  | inactive | inactive
36 | CC1(CO)CCN2CCCCC21 (racemic) | > 200 |  | 50 |  |  |  |  |  |  | 25 |  | 
37 | NC(=O)Cn1c(-c2ccccc2)cc2c1CCCC2 | > 200 |  | 37 |  |  |  |  |  |  | 48 |  | 
38 | C[C@@]12CC3C(=O)N4[C@H](C[C@@]5(C)C(=O)CCCC[C@@H]45)C(=O)N3[C@@H]1CCCCC2=O (mixture of isomers) | > 200 |  |  |  |  |  |  |  |  | 28 | inactive | 
39 | CC(=O)c1cn(CC(=O)O)c2ccccc12 | > 200 |  |  |  |  |  |  |  |  | 55 | inactive | 
40 | Br.CC(=O)N[C@]12CCN(Cc3ccccc3)C[C@H]1[C@H](c1ccccc1)NC2 (racemic) | > 200 |  |  | >41 | 4.9 |  |  |  |  | 73 | inactive | 
